Experimental data taken from PMC4942345 (Organic & biomolecular chemistry, 2016).
Where a SMILES comes first, the peptide text is derived from it. [ ]: non-standard residue; d: D form. The star is where a group is joined. Benzoyl(4-SO2NH2) = NS(=O)(=O)c1ccc(C(=O)*)cc1

Key:
[1] = tested on: mixture of hCAIX, hCAXII, hCAVB and hCAII; test: Pull-down experiment with a mixture of CA isozymes, SDS-PAGE; assay type: binding, human; conditions: [CA] = 1.00 μM, Fig. 4
hCAII [2] = target: T1, hCAII (Homo sapiens, UniProt P00918); test: Esterase activity inhibition; assay type: biochemical; conditions: from IC50 values
Procedure, shortened: (§1)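 Commercial human CA isozyme at 0.2 μM was run with the inhibitor-peptide conjugate as blocker. The substrate was 50 μM 4-nitrophenyl acetate in Tris buffer (9 mM Tris-HCl, 81 mM NaCl, 10% v/v acetonitrile, 1% v/v DMSO). Nitrophenol formation was followed by absorbance at 400 nm. Each run was done at least in triplicate.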

hCAI [3] = target: T2, hCAI (Homo sapiens, UniProt P00915); test: Esterase activity inhibition; assay type: biochemical
T2 sequence (P00915 whole entry): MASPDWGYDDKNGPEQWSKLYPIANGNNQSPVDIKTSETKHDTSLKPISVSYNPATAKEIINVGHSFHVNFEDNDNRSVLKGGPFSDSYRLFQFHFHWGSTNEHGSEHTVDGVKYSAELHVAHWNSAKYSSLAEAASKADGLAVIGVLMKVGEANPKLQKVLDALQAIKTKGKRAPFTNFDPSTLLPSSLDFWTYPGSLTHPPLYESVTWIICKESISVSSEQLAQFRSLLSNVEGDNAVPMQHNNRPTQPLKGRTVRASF
Procedure, shortened: as §1

hCAI [4] = target: T2, hCAI; assay type: binding
Procedure, shortened: (§2)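 Excess biotinylated conjugate was loaded onto streptavidin agarose in PBS for 2 h, then washed 3-4 times with PBS and 0.05% PBST. The resin was incubated overnight at 4 °C with hCAII and hCAI, added separately or as a mixture, then washed. It was boiled 10 min at 99 °C in SDS loading buffer with reducing agent and run on SDS-PAGE.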

hCAII [5] = target: T1, hCAII; assay type: binding; conditions: fluorescence visualization of SDS gel, Fig. 3b and 3c
Procedure, shortened: as §2

| increase of inhibitory activity against hCAII compared to 4-ABS (hCAII [2]) | increase of inhibitory activity against hCAI compared to 4-ABS (hCAI [3]; from IC50 values, esterase activity) [fold] | specificity in terms of enzymatic inhibitory activity (IC50) (hCAI [3]; hCAI versus hCAII and hCAIX) | pull-down, enzymes tested separately: capturing ability for hCAI (hCAI [4]; [hCA] = 0.57 μM, Fig. 3a, compared with 1, 2 and 7) | pull-down with mixture of ZW700-hCAII and CY3-hCAI: binding to hCAI (hCAI [4]; fluorescence visualization of SDS gel, Fig. 3b and 3c) | SMILES | pull-down with mixture of CA isozymes: isozyme captured [1] | pull-down with mixture of ZW700-hCAII and CY3-hCAI: binding to hCAII (hCAII [5]) |
| --- | --- | --- | --- | --- | --- | --- | --- |
| 2.6 fold | 30 | good specificity for hCAI | greatest capturing ability for hCAI | binds strongly | CC(C)C[C@@H](NC(=O)[C@H](NC(=O)[C@@H](CC(=O)O)NC(=O)[C@H](NC(=O)[C@@H](CC(=O)O)NC(=O)c1ccc(S(N)(=O)=O)cc1)C(C)C)C(C)C)C(N)=O [Compound 9, 4-CBS-dvdvl] ({Benzoyl(4-SO2NH2)}-[dD][dV][dD][dV][dL]-NH2) | selective capturing of hCAII | binds strongly |
| ca. 17 fold | – | – | – | – | CC(C)C[C@@H](NC(=O)[C@@H](CC(=O)O)NC(=O)c1ccc(S(N)(=O)=O)cc1)C(=O)N[C@H](CC(=O)O)C(=O)N[C@H](CC(=O)O)C(=O)N[C@H](Cc1c[nH]c2ccccc12)C(N)=O [Compound 7, 4-CBS-dlddw] ({Benzoyl(4-SO2NH2)}-[dD][dL][dD][dD][dW]-NH2) | selective capturing of hCAII | significantly increased binding selectively to hCAII |
